This is an account of results in ChEMBL document CHEMBL1121415, “Inhibition of histamine-induced gastric secretion by flavone-6-carboxylic acids” (1980).

Each structure is given as a SMILES string. “And” between values parts separate entries of the source, which are not always exact repeats. Equal values may be shown once.

What all share (type): functional
Assay [1] concerns Rattus norvegicus. Put plainly: Inhibition of histamine-induced gastric acid secretion in the rat following 80 mg/kg s.c. administration. Conditions: Stomach, sc. The method, boiled down:
(§1)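 Compound was given subcutaneously at 1 mL/kg to 48-h-fasted rats in groups of 10; controls received saline. Pylorus ligation under ether followed 30 min later. Histamine 2.5 mg/kg sc was given at 15-min intervals for 3 h. Gastric juice was titrated with 0.02 N NaOH to pH 7.0 to give total acid output, expressed as % mean inhibition vs controls, with ANOVA.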

For assay [2], the system named is Rattus norvegicus. In words: The compound was tested for its ability to inhibit histamine-induced gastric acid secretion in the rat at a dose of 70 mg/kg, sc. Conditions: Stomach, route subcutaneous. In outline:
as §1

The subject of assay [3] is Rattus norvegicus. In words: The compound was tested for its ability to inhibit histamine-induced gastric acid secretion in the rat at a dose of 76 mg/kg, sc. The note with it: Stomach, route subcutaneous. In outline: as §1
For assay [4], the system named is Rattus norvegicus. Put plainly: % inhibition in total acid secretion when tested orally in rat ligated stomach preparation at 200 mg/kg peroral dose. The note with it: route oral. The method, boiled down: (§2)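 Rats fasted 48 h with water ad libitum, in groups of 10, were dosed orally by gavage at 1 mL/kg; controls received saline. After 30 min, under ether, the pylorus was ligated. Histamine 2.5 mg/kg sc was given right after surgery and every 15 min for 3 h. Gastric juice was titrated with 0.02 N NaOH to pH 7.0 ± 0.1 as mequiv H+/100 g. Mean % inhibition vs controls was tested by ANOVA.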

In assay [5] the test system is Rattus norvegicus. In words: Determined as […] and at 100 mg/kg peroral dose. Conditions: route oral. In outline: as §2
Assay [6] concerns Rattus norvegicus. Put plainly: Determined as […] and at 150 mg/kg peroral dose. Conditions: route oral. In outline:
as §2

In assay [7] the test system is Rattus norvegicus. In words: Gastric juice volume when tested orally in rat ligated stomach preparation at 100 mg/kg peroral dose. The note with it: route oral. In outline: (§3)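 Orally gavaged rats (1 mL/kg; saline controls; 48-h fast, groups of 10) had pylorus ligation under ether 30 min post-dose. They then received histamine 2.5 mg/kg sc every 15 min for 3 h. At sacrifice, stomach contents were aspirated and the gastric juice volume in mL was recorded. Results are given as mean ± SD.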

Assay [8] relates to Rattus norvegicus. In words: Determined as […] and at 200 mg/kg peroral dose. Conditions: route oral. In outline:
as §2

In assay [9] the test system is Rattus norvegicus. In words: Determined as […] and at 50 mg/kg peroral dose. Conditions: route oral. The method, boiled down:
as §2

For assay [10], the system named is Rattus norvegicus. Put plainly: Gastric juice volume when tested orally in rat ligated stomach preparation at 150 mg/kg peroral dose. Conditions: route oral. In outline:
as §3

Assay [11] has as its system Rattus norvegicus. In words: Gastric juice volume when tested orally in rat ligated stomach preparation at 200 mg/kg peroral dose. The note with it: route oral. The method, boiled down: as §3
Assay [12] concerns Rattus norvegicus. In words: % inhibition in total acid secretion when tested orally in rat ligated stomach preparation at 100 mg/kg peroral dose. The note with it: route oral. In outline:
as §2

The subject of assay [13] is Rattus norvegicus. In words: Gastric juice volume when tested orally in rat ligated stomach preparation at 50 mg/kg peroral dose. Conditions: route oral. In outline: as §3
Assay [14] relates to Rattus norvegicus. In words: The compound was tested for its ability to inhibit histamine-induced gastric acid secretion in the rat at a dose of 60 mg/kg, sc. The note with it: Stomach, route subcutaneous. In outline: as §1
Assay [15] deals with Rattus norvegicus. In words: The compound was tested for its ability to inhibit histamine-induced gastric acid secretion in the rat at a dose of 66 mg/kg, sc. Conditions: Stomach, route subcutaneous. In outline: as §1
The test system of assay [16] is Rattus norvegicus. In words: The compound was tested for its ability to inhibit histamine-induced gastric acid secretion in the rat at a dose of 90 mg/kg, sc. Conditions: Stomach, route subcutaneous. In outline:
as §1

In assay [17] the test system is Rattus norvegicus. Put plainly: % inhibition in total acid secretion when tested orally in rat ligated stomach preparation at 150 mg/kg peroral dose. Conditions: route oral. In outline: as §2
For assay [18], the system named is Rattus norvegicus. In words: Determined as […] and at 75 mg/kg peroral dose. The note with it: route oral. In outline: as §2
For assay [19], the system named is Rattus norvegicus. Put plainly: % inhibition in total acid secretion when tested orally in rat ligated stomach preparation at 75 mg/kg peroral dose. The note with it: route oral. The method, boiled down: as §2
The subject of assay [20] is Rattus norvegicus. In words: Gastric juice volume when tested orally in rat ligated stomach preparation at 75 mg/kg peroral dose. Conditions: route oral. In outline:
as §3

Take `COc1ccc(-c2oc3ccc(C(=O)O)cc3c(=O)c2OC)cc1`: the inhibition in vivo at 80 mg/kg with Rattus norvegicus [1] is 22%.
Turning to `CS(=O)(=O)c1ccc(-c2cc(=O)c3cc(C(=O)O)ccc3o2)cc1`, the inhibition in vivo at 70 mg/kg with Rattus norvegicus [2] is 41%.
Consider `CC(C)c1ccc(-c2oc3ccc(C(=O)O)cc3c(=O)c2O)cc1`, for which, in the assay with Rattus norvegicus [1], the inhibition in vivo at 80 mg/kg is 24%.
Same read-out and setting: the figure for `O=C(O)c1ccc2oc(-c3ccccc3Br)c(O)c(=O)c2c1` is 22%.
Consider `CCCCCCOc1ccc(-c2oc3ccc(C(=O)O)cc3c(=O)c2OC)cc1`, for which, in the assay on Rattus norvegicus [3], the inhibition in vivo at 76 mg/kg was -12%.
Turning to `CCCCCCc1ccc(-c2cc(=O)c3cc(C(=O)O)ccc3o2)cc1`, in the assay with Rattus norvegicus [1], the inhibition in vivo at 80 mg/kg is 2%.
On to `Cc1ccc(-c2oc3ccc(C(=O)O)cc3c(=O)c2OC(C)C)cc1`, for which the inhibition in vivo at 80 mg/kg with Rattus norvegicus [1] is 8%.
As for `O=C(O)c1ccc2oc(-c3ccc(Cl)cc3)c(O)c(=O)c2c1`, the inhibition in vivo at 80 mg/kg in the assay on Rattus norvegicus [1] is -19%.
Take `COc1ccc(-c2oc3ccc(C(=O)O)cc3c(=O)c2O)cc1`: the inhibition in vivo at 80 mg/kg with Rattus norvegicus [1] is 24%.
`O=C(O)c1ccc(-c2oc3ccc(C(=O)O)cc3c(=O)c2O)cc1`: the inhibition in vivo at 80 mg/kg in the assay on Rattus norvegicus [1] turned out to be 23%.
In the case of `COc1ccc(-c2oc3ccc(C(=O)O)cc3c(=O)c2OC(C)C)cc1`, the Inhibition with Rattus norvegicus [4] was 34% and 59%; with Rattus norvegicus [12] it was 4% and 9%. Moreover, the “mequiv of HCl” value in the assay on Rattus norvegicus [5] was 0.226; in the assay with Rattus norvegicus [6] it was 0.161; in the assay with Rattus norvegicus [8], 0.101; in the assay on Rattus norvegicus [9], 0.238. Also, the Volume turned out to be 5.16 mL in the assay with Rattus norvegicus [7], 4.8 mL in the assay with Rattus norvegicus [10], 3.68 mL with Rattus norvegicus [11] and 5.13 mL with Rattus norvegicus [13]. In the assay on Rattus norvegicus [1], the inhibition in vivo at 80 mg/kg is 35%.
As to `COc1c(-c2ccc(Cl)cc2)oc2ccc(C(=O)O)cc2c1=O`, the inhibition in vivo at 80 mg/kg in the assay on Rattus norvegicus [1] came to 34%.
With `COc1ccc(-c2cc(=O)c3cc(C(=O)O)ccc3o2)cc1`, the inhibition in vivo at 80 mg/kg in the assay on Rattus norvegicus [1] turned out to be 13%.
As to `Cc1ccc(-c2oc3ccc(C(=O)O)cc3c(=O)c2O)cc1`, the inhibition in vivo at 80 mg/kg in the assay with Rattus norvegicus [1] is -6%.
Turning to `CCOc1ccc(-c2oc3ccc(C(=O)O)cc3c(=O)c2OC(C)C)cc1`, the inhibition in vivo at 60 mg/kg with Rattus norvegicus [14] was found to be 18%.
As to `Cc1ccccc1-c1oc2ccc(C(=O)O)cc2c(=O)c1O`, the inhibition in vivo at 80 mg/kg with Rattus norvegicus [1] stood at 15%.
Turning to `O=C(O)c1ccc2oc(-c3ccc(F)cc3)cc(=O)c2c1`, the inhibition in vivo at 80 mg/kg in the assay with Rattus norvegicus [1] is 21%.
With `CC(C)Oc1c(-c2ccc(C(C)C)cc2)oc2ccc(C(=O)O)cc2c1=O`, the inhibition in vivo at 80 mg/kg in the assay on Rattus norvegicus [1] stood at 20%.
With `COc1c(-c2ccc(F)cc2)oc2ccc(C(=O)O)cc2c1=O`, in the assay with Rattus norvegicus [2], the inhibition in vivo at 70 mg/kg worked out at 4%.
For the compound `COc1c(-c2ccc(C)cc2)oc2ccc(C(=O)O)cc2c1=O`, the inhibition in vivo at 80 mg/kg in the assay with Rattus norvegicus [1] was determined as 4%.
With `COc1cccc(-c2oc3ccc(C(=O)O)cc3c(=O)c2OC(C)C)c1`, in the assay on Rattus norvegicus [15], the inhibition in vivo at 66 mg/kg was 12%.
`CC(C)c1ccc(-c2cc(=O)c3cc(C(=O)O)ccc3o2)cc1`: in the assay with Rattus norvegicus [1], the inhibition in vivo at 80 mg/kg came to 19%.
With `CCCCCCOc1ccc(-c2oc3ccc(C(=O)O)cc3c(=O)c2O)cc1`, in the assay with Rattus norvegicus [1], the inhibition in vivo at 80 mg/kg is -11%.
As to `COc1cc(-c2oc3ccc(C(=O)O)cc3c(=O)c2O)cc(OC)c1OC`, in the assay with Rattus norvegicus [1], the inhibition in vivo at 80 mg/kg amounted to 24%.
For the compound `COc1c(-c2ccc(C(C)C)cc2)oc2ccc(C(=O)O)cc2c1=O`, the inhibition in vivo at 80 mg/kg with Rattus norvegicus [1] was 18%.
In the case of `C/N=C(\S)NCCCCc1c[nH]cn1` [BURIMAMIDE], the inhibition in vivo at 90 mg/kg in the assay on Rattus norvegicus [16] is 49%.
In the case of `CNC(=S)NCCSCc1[nH]cnc1C` [METIAMIDE], the inhibition in vivo at 150 mg/kg in the assay with Rattus norvegicus [17] worked out at 76%. Moreover, the “mequiv of HCl” value with Rattus norvegicus [18] worked out at 0.148; in the assay with Rattus norvegicus [6], 0.064. Also, the inhibition in vivo at 75 mg/kg in the assay with Rattus norvegicus [19] was 46%. Besides, the Volume in the assay on Rattus norvegicus [10] was 1.7 mL; in the assay with Rattus norvegicus [20], 2.99 mL.
